For orientation: MIC means the smallest concentration in the dilution series that meets the test's criterion for growth inhibition. A higher MIC goes with weaker potency.

Data on ten molecules can be found in ChEMBL document CHEMBL1135230, “Synthesis of Sordaricin analogues as potent antifungal agents against Candida albicans” (2002).

Type in all cases: functional
One experiment deals with Nakaseomyces glabratus. The experiment can be described thus: Tested in vitro for the minimum inhibitory concentration (MIC) against Candida glabrata ATCC 90030. The method, boiled down:
(§1)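 Broth MIC determined in RPMI1640 at pH 7.0, incubated at 35 °C; MIC taken as the lowest concentration giving 80% inhibition of fungal growth.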

Experiment [1] has as its system Candida albicans. As to the kind of experiment: Tested in vitro for the minimum inhibitory concentration (MIC) against Candida albicans SANK51486. Summed up:
as §1

Experiment [2] relates to Candida albicans. The experiment can be described thus: Tested in vitro for the minimum inhibitory concentration (MIC) against Candida albicans TIMM3164. The method, boiled down: as §1
Experiment [3] concerns Candida albicans. As to the kind of experiment: Tested in vitro for the minimum inhibitory concentration (MIC) against Candida albicans ATCC 24433. The method, boiled down: as §1
The test system of the next experiment is Candida tropicalis. The experiment can be described thus: Tested in vitro for the minimum inhibitory concentration (MIC) against Candida tropicalis ATCC750. The method, boiled down: as §1
Experiment [4] has as its system Candida albicans. As to the kind of experiment: Tested in vitro for the minimum inhibitory concentration (MIC) against Candida albicans ATCC 64550. The method, boiled down: as §1

In brackets after ≈: the same amount, converted by molar mass.

As to `CCC(C)n1ncn(-c2ccc(N3CCN(c4ccc(OC[C@H]5CO[C@](Cn6cncn6)(c6ccc(Cl)cc6Cl)O5)cc4)CC3)cc2)c1=O` (stereo not given in full) [ITRACONAZOLE], the MIC stood at 1 µg/mL (≈ 1.42 µM) in the experiment with Nakaseomyces glabratus; 0.031 µg/mL (≈ 0.0439 µM) with Candida albicans [1]; 0.25 µg/mL (≈ 0.354 µM) in the experiment on Candida albicans [2]; 0.125 µg/mL (≈ 0.177 µM) in the experiment with Candida albicans [3]; 0.5 µg/mL (≈ 0.709 µM) with Candida tropicalis; 1 µg/mL (≈ 1.42 µM) against Candida albicans [4].

For `CC(C)C1=CC2CC3(C=O)[C@@H]4CC[C@@H](C)[C@H]4CC2(CON=C2CCCCC2)C13C(=O)O` (stereo not given in full), the MIC with Nakaseomyces glabratus is 0.063 µg/mL (≈ 0.147 µM); against Candida albicans [1], 0.031 µg/mL (≈ 0.0725 µM); in the experiment on Candida albicans [2], 0.063 µg/mL (≈ 0.147 µM); against Candida albicans [3] it was 0.031 µg/mL (≈ 0.0725 µM); in the experiment with Candida tropicalis, 1 µg/mL (≈ 2.34 µM); in the experiment with Candida albicans [4], 0.063 µg/mL (≈ 0.147 µM).

As to `CC(C)C1=CC2CC3(C=O)[C@@H]4CC[C@@H](C)[C@H]4CC2(COC2CCCCC2)C13C(=O)O` (stereo not given in full), the MIC with Nakaseomyces glabratus is at most 0.063 µg/mL; with Candida albicans [1], at most 0.063 µg/mL; against Candida albicans [2], 0.25 µg/mL (≈ 0.603 µM); in the experiment with Candida albicans [3], 0.125 µg/mL (≈ 0.302 µM); against Candida tropicalis, 2 µg/mL (≈ 4.82 µM); with Candida albicans [4] it was 0.25 µg/mL (≈ 0.603 µM).

`OC(Cn1cncn1)(Cn1cncn1)c1ccc(F)cc1F` [FLUCONAZOLE]: the MIC against Nakaseomyces glabratus is over 4 µg/mL; against Candida albicans [1], 0.25 µg/mL (≈ 0.816 µM); against Candida albicans [2], over 4 µg/mL; with Candida albicans [3], 0.5 µg/mL (≈ 1.63 µM); against Candida tropicalis, 0.5 µg/mL (≈ 1.63 µM); in the experiment on Candida albicans [4], over 4 µg/mL.

For the molecule `CC(C)C1=CC2CC3(C=O)[C@@H]4CC[C@@H](C)[C@H]4CC2(/C=N/OC2CCCCC2)C13C(=O)O` (stereo not given in full), the MIC turned out to be 0.125 µg/mL (≈ 0.292 µM) against Nakaseomyces glabratus; 0.031 µg/mL (≈ 0.0725 µM) against Candida albicans [1]; 0.063 µg/mL (≈ 0.147 µM) against Candida albicans [2]; 0.031 µg/mL (≈ 0.0725 µM) against Candida albicans [3]; 1 µg/mL (≈ 2.34 µM) against Candida tropicalis; 0.063 µg/mL (≈ 0.147 µM) against Candida albicans [4].

With `CC(C)C1=CC2CC3(C=O)[C@@H]4CC[C@@H](C)[C@H]4CC2(C(=O)NC2CCCCC2)C13C(=O)O` (stereo not given in full), the minimum inhibitory concentration (MIC) against Nakaseomyces glabratus is 0.5 µg/mL (≈ 1.17 µM); with Candida albicans [1], over 4 µg/mL; with Candida albicans [2], over 4 µg/mL; in the experiment with Candida albicans [3], over 4 µg/mL; against Candida tropicalis, over 4 µg/mL; against Candida albicans [4], over 4 µg/mL.

Consider `CC(C)C1=CC2CC3(C=O)[C@@H]4CC[C@@H](C)[C@H]4CC2(CN(C)C2CCCCC2)C13C(=O)O` (stereo not given in full), for which the MIC in the experiment on Nakaseomyces glabratus is 8 µg/mL (≈ 18.7 µM); in the experiment with Candida albicans [1] it was 8 µg/mL (≈ 18.7 µM); with Candida albicans [2], 16 µg/mL (≈ 37.4 µM); in the experiment on Candida albicans [3], 8 µg/mL (≈ 18.7 µM); against Candida tropicalis it was over 16 µg/mL; against Candida albicans [4], 16 µg/mL (≈ 37.4 µM).

For `CC(C)C1=CC2CC3(C=O)[C@@H]4CC[C@@H](C)[C@H]4CC2(CSC2CCCCC2)C13C(=O)O` (stereo not given in full), the minimum inhibitory concentration (MIC) was 0.031 µg/mL (≈ 0.072 µM) with Nakaseomyces glabratus; at most 0.016 µg/mL with Candida albicans [1]; 0.063 µg/mL (≈ 0.146 µM) against Candida albicans [2]; 0.031 µg/mL (≈ 0.072 µM) against Candida albicans [3]; 2 µg/mL (≈ 4.64 µM) in the experiment on Candida tropicalis; 0.125 µg/mL (≈ 0.29 µM) in the experiment on Candida albicans [4].

As to `CC(C)C1=CC2CC3(C=O)[C@@H]4CC[C@@H](C)[C@H]4CC2(C(=O)OC2CCCCC2)C13C(=O)O` (stereo not given in full), the MIC against Nakaseomyces glabratus is 0.5 µg/mL (≈ 1.17 µM); against Candida albicans [1], at most 0.125 µg/mL; in the experiment on Candida albicans [2], 0.25 µg/mL (≈ 0.583 µM); with Candida albicans [3], at most 0.125 µg/mL; with Candida tropicalis, 4 µg/mL (≈ 9.33 µM); with Candida albicans [4] it was 0.5 µg/mL (≈ 1.17 µM).

`C/C=C/C=C\C(=O)O[C@H]1[C@H](O)[C@H](OCC23C[C@@H]4[C@H](C)CC[C@H]4C4(C=O)CC2C=C(C(C)C)C34C(=O)O)O[C@H](C)[C@H]1OC` (stereo not given in full): the MIC against Nakaseomyces glabratus was over 4 µg/mL; with Candida albicans [1] it was 0.25 µg/mL (≈ 0.426 µM); against Candida albicans [2] it was 0.5 µg/mL (≈ 0.852 µM); against Candida albicans [3] it was 0.5 µg/mL (≈ 0.852 µM); against Candida tropicalis it was 0.5 µg/mL (≈ 0.852 µM); with Candida albicans [4], 0.5 µg/mL (≈ 0.852 µM).
